Active and inactive are the calls of the source. No cut-off for these calls is given here.
What was measured:
[1] = Cytotoxicity against human T lymphocytes at 10 to 100 uM after 72 hrs by MTT assay; details: t-cell
Method in brief: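 T cells from buffy-coat blood via Ficoll separation, with macrophages removed by adherence. Cultured at 1 × 10^5 cells/well in RPMI 1640 + 10% FBS, n = 3, with 10–100 μM compound for 72 h. MTT (5 mg/mL) added for 4 h, then dissolved in 10% SDS/50% DMF, pH 7.2. A570 read; viability = Atreated/Acontrol × 100.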

T-cell [2] = assay: Immunosuppressive activity in human T lymphocytes assessed as inhibition of PMA-ionomycin-induced cell proliferation at 10 to 100 uM after 72 hrs by BrdU-based ELISA analysis; assay type: functional
Method in brief: (§1)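 Nonadherent buffy-coat T lymphocytes (Ficoll, adherence-depleted) at 10^5 cells/well in RPMI 1640 + 10% FBS, in triplicate. Costimulated with PMA–ionomycin ± compound (10–100 μM) for 72 h. BrdU added at 10 μM final, 14 h before the end. Incorporation read by ELISA. Lovastatin and simvastatin served as positive controls. Means ± SEM, one-way ANOVA.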

T-cell [3] = assay: Immunosuppressive activity in human T lymphocytes assessed as inhibition of PMA-ionomycin-induced cell proliferation after 72 hrs by BrdU-based ELISA analysis; assay type: functional; method in brief: as §1

| SMILES | Activity [1] | inhibition (T-cell [2]) | inhibition (T-cell [3]) | Activity (T-cell [2]) |
| --- | --- | --- | --- | --- |
| C[C@H]1C=C2C=C[C@H](C)[C@]3(CCC(=O)O3)[C@H]2CC1 (relative stereo) | Non-toxic | Active |  |  |
| C[C@@H]1CC[C@@H]2[C@@H](CCC(=O)O)[C@@H](C)C=C[C@H]2C1 [HEPTAKETIDE] | Non-toxic |  | Dose-dependent effect | Active |
| C[C@H]1C=C2C=C[C@H](C)[C@H](CCC(=O)O)[C@H]2CC1 [MONASCUSIC ACID A] | Non-toxic |  | Dose-dependent effect | Active |
| C[C@@H]1CC[C@@H]2[C@@H](/C=C/C(=O)O)[C@@H](C)C=C[C@H]2C1 [MONASCUSIC ACID B] | Non-toxic |  | Dose-dependent effect | Active |
| C[C@@H]1CC[C@@H]2/C(=C/CC(=O)O)[C@@H](C)C=C[C@H]2C1 [MONASCUSIC ACID C] | Non-toxic |  | Dose-dependent effect | Active |
| C[C@H]1C=C2C=C[C@H](C)[C@H](/C=C/C(=O)O)[C@H]2CC1 [MONASCUSIC ACID D] | Non-toxic |  | Dose-dependent effect | Active |
| C[C@H]1C=C2C=C[C@H](C)/C(=C\CC(=O)O)[C@H]2CC1 [MONASCUSIC ACID E] | Non-toxic | Active |  |  |
